Active and inactive are the calls of the source. The rule behind the calls is not given here.
Experiments:
[1] = target: Kappa-type opioid receptor (Homo sapiens) (UniProt P41145); assay: Antagonist activity at human kappa opioid receptor expressed CHO cells assessed as inhibition of [35S]-GTP[gammaS] binding at 10 uM; assay type: functional, cell-based
Summary of the method: (§1)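 Antagonism of [³⁵S]GTPγS binding stimulated by DAMGO (μ), DPDPE (δ) or U69,593 (κ) in CHO cells expressing the human receptor, tested at 10 μM.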

Homo sapiens [2] = organism: Homo sapiens; assay: Selectivity, ratio of Ke for human mu opioid receptor to ratio of Ke for human kappa opioid receptor
Summary of the method: (§2)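 Agonist-stimulated [³⁵S]GTPγS binding in CHO cells overexpressing the human receptor, stimulated by DAMGO (μ), DPDPE (δ) or U69,593 (κ). Agonist concentration–response curves were run with or without a fixed test concentration, using at least two test concentrations. Ke = [L]/(DR − 1) was calculated only when the agonist EC₅₀ shifted at least 4-fold. Values are mean ± SE from at least three experiments, and selectivity comes from the Ke values.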

Homo sapiens [3] = organism: Homo sapiens; assay: Selectivity, ratio of Ke for human delta opioid receptor to ratio of Ke for human kappa opioid receptor; summary of the method: as §2
[4] = target: Mu-type opioid receptor (Homo sapiens) (UniProt P35372); assay: Antagonist activity at human mu opioid receptor expressed CHO cells assessed as inhibition of [35S]-GTP[gammaS] binding at 10 uM; assay type: cell-based; summary of the method: as §1
[5] = target: Kappa-type opioid receptor (Homo sapiens) (UniProt P41145); assay: Agonist activity at human kappa opioid receptor expressed CHO cells assessed as inhibition of [35S]-GTP[gammaS] binding at 10 uM; assay type: functional, cell-based
Summary of the method: (§3)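 Single-point screen at 10 μM for intrinsic agonist activity in a [³⁵S]GTPγS binding assay, using membranes from CHO cells overexpressing the human μ, κ or δ opioid receptor.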

[6] = target: Mu-type opioid receptor (Homo sapiens) (UniProt P35372); assay: Agonist activity at human mu opioid receptor expressed CHO cells assessed as inhibition of [35S]-GTP[gammaS] binding at 10 uM; assay type: cell-based; summary of the method: as §3
[7] = target: Delta-type opioid receptor (Homo sapiens) (UniProt P41143); assay: Agonist activity at human delta opioid receptor expressed CHO cells assessed as inhibition of [35S]-GTP[gammaS] binding at 10 uM; assay type: functional, cell-based; summary of the method: as §3
Mus musculus [8] = organism: Mus musculus; assay: Analgesic activity in mouse assessed as antagonism of U50488-induced antinociception by writhing test; assay type: functional
Mus musculus [9] = organism: Mus musculus; assay: Analgesic activity in mouse assessed as antagonism of morphine-induced antinociception by writhing test; assay type: functional
[10] = target: Delta-type opioid receptor (Homo sapiens) (UniProt P41143); assay: Antagonist activity at human delta opioid receptor expressed CHO cells assessed as inhibition of [35S]-GTP[gammaS] binding at 10 uM; assay type: functional, cell-based; summary of the method: as §1
[11] = target: Delta-type opioid receptor (Homo sapiens) (UniProt P41143); assay: Agonist activity at human delta opioid receptor expressed CHO cells assessed as inhibition of [35S]-GTP[gammaS] binding relative to DPDPE maximal response; assay type: functional, cell-based
Summary of the method: (§4)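 Agonist concentration–response in a [³⁵S]GTPγS binding assay at human δ receptor in CHO cells, using eight concentrations chosen to define the upper and lower asymptotes. EC₅₀ and Emax were calculated, with Emax given as a percentage of the maximum for DPDPE run on the same plate. Values are mean ± SE from at least three independent experiments.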

[12] = target: Delta-type opioid receptor (Homo sapiens) (UniProt P41143); assay: Agonist activity at human delta opioid receptor expressed CHO cells assessed as inhibition of [35S]-GTP[gammaS] binding; assay type: functional, cell-based; summary of the method: as §4

Chain of Kappa-type opioid receptor (Homo sapiens) (P41145 whole entry): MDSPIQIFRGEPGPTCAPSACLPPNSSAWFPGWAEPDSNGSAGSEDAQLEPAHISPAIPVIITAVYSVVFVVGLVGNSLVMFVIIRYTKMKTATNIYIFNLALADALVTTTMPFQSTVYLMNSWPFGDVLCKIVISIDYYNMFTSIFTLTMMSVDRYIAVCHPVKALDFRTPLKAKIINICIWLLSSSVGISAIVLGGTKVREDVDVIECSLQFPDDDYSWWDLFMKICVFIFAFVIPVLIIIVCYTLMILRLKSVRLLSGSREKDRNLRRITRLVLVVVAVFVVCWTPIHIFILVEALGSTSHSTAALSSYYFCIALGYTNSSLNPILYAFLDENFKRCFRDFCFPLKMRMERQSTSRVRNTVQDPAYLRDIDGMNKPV
Chain of Delta-type opioid receptor (Homo sapiens) (P41143 whole entry): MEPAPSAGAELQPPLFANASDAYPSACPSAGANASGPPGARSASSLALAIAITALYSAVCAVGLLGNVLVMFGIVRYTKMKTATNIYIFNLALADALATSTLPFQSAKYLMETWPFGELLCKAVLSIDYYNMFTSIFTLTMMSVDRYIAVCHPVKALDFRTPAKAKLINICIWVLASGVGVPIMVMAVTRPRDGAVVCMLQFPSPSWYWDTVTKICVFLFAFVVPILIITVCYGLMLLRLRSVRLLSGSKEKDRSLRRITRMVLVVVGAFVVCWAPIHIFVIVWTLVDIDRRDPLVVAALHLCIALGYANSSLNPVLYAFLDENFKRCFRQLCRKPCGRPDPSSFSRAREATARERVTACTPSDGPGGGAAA
Chain of Mu-type opioid receptor (Homo sapiens) (P35372 whole entry): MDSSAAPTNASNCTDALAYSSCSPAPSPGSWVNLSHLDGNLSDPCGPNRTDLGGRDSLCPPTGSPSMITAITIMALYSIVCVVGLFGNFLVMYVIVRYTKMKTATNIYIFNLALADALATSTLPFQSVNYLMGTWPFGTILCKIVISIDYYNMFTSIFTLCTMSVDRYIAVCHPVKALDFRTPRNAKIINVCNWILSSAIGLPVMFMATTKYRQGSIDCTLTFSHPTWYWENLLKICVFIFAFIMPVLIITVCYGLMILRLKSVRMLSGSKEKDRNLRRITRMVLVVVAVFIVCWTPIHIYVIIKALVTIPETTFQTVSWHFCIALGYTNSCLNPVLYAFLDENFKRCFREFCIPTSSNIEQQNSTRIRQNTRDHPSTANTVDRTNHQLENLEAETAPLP

Oc1cccc(C2CCN(CCCc3ccccc3)CC2)c1
Activity [1]: inactive | Ratio Ke (Homo sapiens [2]): 13 | Ratio Ke (Homo sapiens [3]): 72 | Activity [4]: inactive

C[C@H]1CN(CCCc2ccccc2)CCN1c1cccc(O)c1
Activity [5]: inactive | Activity [6]: inactive | Activity [7]: inactive

CC1(c2cccc(O)c2)CCN(CCCc2ccccc2)CC1
Activity [1]: inactive | Activity [4]: inactive

C[C@H]1CN(C)CC[C@@]1(C)c1cccc(O)c1
AD50 (Mus musculus [8]): >5 mg/kg | Activity [5]: inactive | Activity [6]: inactive | Activity [7]: inactive | AD50 (Mus musculus [9]): 0.74 mg/kg

Oc1cccc(N2CCN(CCCc3ccccc3)CC2)c1
Activity [5]: inactive | Activity [6]: inactive | Activity [7]: inactive

C[C@H]1CN(CCCc2ccccc2)CC[C@@]1(C)c1cccc(O)c1
AD50 (Mus musculus [9]): 0.28 mg/kg

C[C@H]1CN(C)CCN1c1cccc(O)c1
Activity [10]: inactive | Activity [5]: inactive | Activity [6]: inactive | Activity [7]: inactive

CN1CCN(c2cccc(O)c2)CC1
Activity [1]: inactive | Activity [5]: inactive | Activity [6]: inactive | Activity [7]: inactive

CN1CCC(c2cccc(O)c2)CC1
Activity [10]: inactive | Activity [5]: inactive | Activity [6]: inactive | Activity [7]: inactive | Activity [4]: inactive

CC1CN(CCCc2ccccc2)CCC1c1cccc(O)c1 (configuration not stated)
Activity [1]: inactive | Activity [4]: inactive

CC1CN(C)CCC1c1cccc(O)c1 (configuration not stated)
Activity [10]: inactive

CN1CCC(C)(c2cccc(O)c2)CC1
Emax [11]: 64% | ED50 [12]: 8.3 µM | ED50 (Mus musculus [9]; Mus musculus): 3.4 mg/kg
